Experimental data reported in ChEMBL document CHEMBL2407075, “Sulphonamido-quinoxalines: search for anticancer agent” (Eur J Med Chem, 2013).

Columns and labels:
Assay type in all cases: functional
[1] = system: OVCAR-5; assay: Growth inhibition of human OVCAR5 cells assessed as cell growth at 10^-8 M after 48 hrs by sulforhodamine B assay; conditions: OVCAR-5, 48 h, read-out: Activity
[2] = system: MOLT-4; assay: Growth inhibition of human MOLT4 cells assessed as cell growth at 10^-4 M after 48 hrs by sulforhodamine B assay; conditions: MOLT-4, 48 h, read-out: Activity
[3] = Growth inhibition of human HCC2998 cells assessed as cell growth at 10^-6 M after 48 hrs by sulforhodamine B assay; conditions: HCC 2998, 48 h, read-out: Activity
In short: (§1)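 Five-dose screen at NCI. Cells in RPMI 1640 with 5% FBS and 2 mM L-glutamine, seeded at 5000–40,000 cells/well and grown 24 h at 37 °C, 5% CO2 before dosing, with time-zero plates TCA-fixed. Drug diluted from DMSO stock to 0.01, 0.1, 1, 10 and 100 µM final, 48 h. Cells fixed with cold TCA (10% final), stained with 0.4% SRB and read at 515 nm. Percent growth from Tz, control and test absorbances; GI50, TGI and LC50 from dose-response curves.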

[4] = system: NCI-H522; assay: Growth inhibition of human NCI-H522 cells assessed as cell growth at 10^-6 M after 48 hrs by sulforhodamine B assay; conditions: NCI-H522, 48 h, read-out: Activity
[5] = system: OVCAR-5; assay: Growth inhibition of human OVCAR5 cells assessed as cell growth at 10^-5 M after 48 hrs by sulforhodamine B assay; conditions: OVCAR-5, 48 h, read-out: Activity
[6] = system: SF-539; assay: Growth inhibition of human SF539 cells after 48 hrs by sulforhodamine B assay; conditions: SF-539, 48 h; for CC50: read-out: LC50 (the source's name)
In short: (§2)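 Adherent cells in RPMI 1640 with 5% FBS and 2 mM L-glutamine were plated at 5000–40,000 cells/well and grown 24 h. Five concentrations (0.01–100 µM, DMSO stock) were added for 48 h at 37 °C. Cells were fixed with cold TCA (10% final) and stained with SRB, read at 515 nm. GI50 came from log concentration–growth curves against time-zero and control plates.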

[7] = system: HOP-92; assay: Growth inhibition of human HOP92 cells assessed as cell growth at 10^-5 M after 48 hrs by sulforhodamine B assay; conditions: HOP-92, 48 h, read-out: Activity; in short: as §1
[8] = system: NCI-H322M; assay: Growth inhibition of human NCI-H322M cells after 48 hrs by sulforhodamine B assay; conditions: for CC50: read-out: LC50 (the source's name); in short: as §2
[9] = system: BT-549; assay: Growth inhibition of human BT549 cells assessed as cell growth at 10^-6 M after 48 hrs by sulforhodamine B assay; conditions: BT-549, 48 h, read-out: Activity
In short: (§3)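 Five-dose NCI-60 run (0.01, 0.1, 1, 10 and 100 µM, as 10-fold dilutions from a DMSO stock made at 400× the top final level). Cells were grown in RPMI 1640 with 5% FBS and 2 mM glutamine and plated for 24 h. They were then exposed for 48 h at 37 °C and 5% CO2. TCA fixation was followed by SRB staining with A515 read-out. Percent growth was taken relative to time-zero and control plates.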

[10] = system: HCT-15; assay: Growth inhibition of human HCT15 cells assessed as cell growth at 10^-7 M after 48 hrs by sulforhodamine B assay; conditions: HCT-15, 48 h, read-out: Activity; in short: as §1
[11] = system: UO-31; assay: Growth inhibition of human UO31 cells assessed as cell growth at 10^-6 M after 48 hrs by sulforhodamine B assay; conditions: UO-31, 48 h, read-out: Activity
[12] = system: OVCAR-3; assay: Growth inhibition of human OVCAR3 cells assessed as cell growth at 10^-8 M after 48 hrs by sulforhodamine B assay; conditions: OVCAR-3, 48 h, read-out: Activity
[13] = system: SNB-19; assay: Growth inhibition of human SNB19 cells assessed as cell growth at 10^-6 M after 48 hrs by sulforhodamine B assay; conditions: SNB-19, 48 h, read-out: Activity
[14] = system: NCI-H226; assay: Growth inhibition of human NCI-H226 cells assessed as cell growth at 10^-8 M after 48 hrs by sulforhodamine B assay; conditions: NCI-H226, 48 h, read-out: Activity
[15] = system: HOP-62; assay: Growth inhibition of human HOP62 cells assessed as cell growth at 10^-5 M after 48 hrs by sulforhodamine B assay; conditions: HOP-62, 48 h, read-out: Activity; in short: as §1
[16] = Growth inhibition of human HCC2998 cells after 48 hrs by sulforhodamine B assay; conditions: HCC 2998, 48 h; for CC50: read-out: LC50 (the source's name); in short: as §2
[17] = system: OVCAR-4; assay: Growth inhibition of human OVCAR4 cells assessed as cell growth at 10^-5 M after 48 hrs by sulforhodamine B assay; conditions: OVCAR-4, 48 h, read-out: Activity
[18] = system: COLO 205; assay: Growth inhibition of human COLO205 cells assessed as cell growth at 10^-5 M after 48 hrs by sulforhodamine B assay; conditions: COLO 205, 48 h, read-out: Activity; in short: as §3
[19] = system: OVCAR-4; assay: Growth inhibition of human OVCAR4 cells after 48 hrs by sulforhodamine B assay; conditions: OVCAR-4, 48 h; for CC50: read-out: LC50 (the source's name)
In short: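 Five-dose NCI 60 screen at 0.01, 0.1, 1, 10 and 100 µM, 48 h exposure after 24 h preincubation, in RPMI 1640 with 5% FBS and 2 mM glutamine. Fixed with TCA (10% final for adherent cells, 16% for suspension cells), stained with SRB, A515 read. Percent growth uses time-zero (Tz), control and treated plates. GI50, TGI and LC50 are read from the dose-response curves.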

[20] = system: SF-539; assay: Growth inhibition of human SF539 cells assessed as cell growth at 10^-4 M after 48 hrs by sulforhodamine B assay; conditions: SF-539, 48 h, read-out: Activity
[21] = system: LOX IMVI; assay: Growth inhibition of human LOXIMVI cells assessed as cell growth at 10^-7 M after 48 hrs by sulforhodamine B assay; conditions: read-out: Activity
[22] = system: NCI-H322M; assay: Growth inhibition of human NCI-H322M cells assessed as cell growth at 10^-6 M after 48 hrs by sulforhodamine B assay; conditions: read-out: Activity
[23] = Growth inhibition of human EKVX cells assessed as cell growth at 10^-5 M after 48 hrs by sulforhodamine B assay; conditions: read-out: Activity; in short: as §1
[24] = system: ACHN; assay: Growth inhibition of human ACHN cells assessed as cell growth at 10^-4 M after 48 hrs by sulforhodamine B assay; conditions: read-out: Activity; in short: as §3
[25] = system: HOP-62; assay: Growth inhibition of human HOP62 cells after 48 hrs by sulforhodamine B assay; conditions: HOP-62, 48 h; for CC50: read-out: LC50 (the source's name); in short: as §1
[26] = system: U-251; assay: Growth inhibition of human U251 cells after 48 hrs by sulforhodamine B assay; conditions: U-251, 48 h; for CC50: read-out: LC50 (the source's name); in short: as §2
[27] = system: A549; assay: Growth inhibition of human A549/ATCC cells assessed as cell growth at 10^-4 M after 48 hrs by sulforhodamine B assay; conditions: A549, 48 h, read-out: Activity; in short: as §3
[28] = system: 786-0; assay: Growth inhibition of human 786-0 cells assessed as cell growth at 10^-4 M after 48 hrs by sulforhodamine B assay; conditions: 786-0, 48 h, read-out: Activity; in short: as §3

SMILES | growth at 0.01 µM [1] [%] | growth at 100 µM [2] [%] | growth at 1 µM [3] [%] | growth at 1 µM [4] [%] | growth at 10 µM [5] [%] | TGI [6] [µM] | CC50 [6] [µM] | growth at 10 µM [7] [%] | TGI [8] [µM] | CC50 [8] [µM] | growth at 1 µM [9] [%] | growth at 0.1 µM [10] [%] | growth at 1 µM [11] [%] | growth at 0.01 µM [12] [%] | growth at 1 µM [13] [%] | growth at 0.01 µM [14] [%] | growth at 10 µM [15] [%] | CC50 [16] [µM] | growth at 10 µM [17] [%] | growth at 10 µM [18] [%] | further results
O=S(=O)(Nc1ccc(Cl)cc1)c1ccc2nc(-c3ccccc3)c(-c3ccccc3)nc2c1 | 95 | 68 | 102 | 88 | 6 | > 100 | > 100 | -13 | > 100 | > 100 | 78 | 98 | 90 | 100 | 89 | 91 | 13 | > 100 | 12 | -11 | TGI [16]: > 100 µM; TGI [19]: > 100 µM; CC50 [19]: > 100 µM; growth at 100 µM [20]: 73%; growth at 0.1 µM [21]: 99%; growth at 1 µM [22]: 98%; growth at 10 µM [23]: -7%; growth at 100 µM [24]: 76%; GI50 [25]: 3.95 µM; TGI [25]: > 100 µM; CC50 [25]: > 100 µM; CC50 [26]: > 100 µM; growth at 100 µM [27]: 73%; growth at 100 µM [28]: 75%
O=S(=O)(Nc1ccccn1)c1ccc2nc(-c3ccccc3)c(-c3ccccc3)nc2c1 | 93 | 48 | 100 | 74 | 8 | > 100 | > 100 | -18 | > 100 | > 100 | 71 | 98 | 85 | 92 | 87 | 100 | 16 | > 100 | 10 | -73 | GI50 [19]: 2.79 µM; TGI [19]: > 100 µM; CC50 [19]: > 100 µM; growth at 100 µM [20]: 54%; growth at 0.1 µM [21]: 97%; growth at 1 µM [22]: 108%; growth at 10 µM [23]: -2%; growth at 100 µM [24]: 62%; GI50 [25]: 4.54 µM; TGI [25]: > 100 µM; CC50 [25]: > 100 µM; GI50 [26]: 2.61 µM; TGI [26]: > 100 µM; CC50 [26]: > 100 µM; growth at 100 µM [27]: 51%; growth at 100 µM [28]: 50%
